Reference: ChEMBL document CHEMBL5136969, “A niclosamide-tobramycin hybrid adjuvant potentiates cefiderocol against P. aeruginosa” (2021)
Active and inactive are the calls of the source.

Legend:
Acinetobacter baumannii [1] = assay: Potentiation of vancomycin-induced antibiotic activity against Acinetobacter baumannii ATCC 17978 assessed as MIC fold reduction at 8 ug/ml after 18 hrs by microbroth dilution method; type: functional; conditions: dose 8 µg/ml
Acinetobacter baumannii [2] = assay: Potentiation of tobramycin-induced antibiotic activity against Acinetobacter baumannii ATCC 17978 assessed as MIC fold reduction at 8 ug/ml after 18 hrs by microbroth dilution method; type: functional; conditions: dose 8 µg/ml
Acinetobacter baumannii [3] = assay: Potentiation of piperacilin-induced antibiotic activity against Acinetobacter baumannii ATCC 17978 assessed as MIC fold reduction at 8 ug/ml after 18 hrs by microbroth dilution method; type: functional; conditions: dose 8 µg/ml
Escherichia coli [4] = assay: Potentiation of cefiderocol-induced antibiotic activity against Escherichia coli ATCC 25922 assessed as MIC fold reduction at 8 ug/ml after 18 hrs by microbroth dilution method; type: functional; conditions: dose 8 µg/ml
In short: (§1)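 Initial screen in MHB using a fixed 8 μg mL−1 of adjuvant combined with each antibiotic under 2-fold dilution. Broth microdilution used about 5 × 10^5 CFU/mL at 37 °C for 18 h, with visible turbidity read and confirmed at 590 nm. Fold-potentiation = antibiotic MIC alone ÷ antibiotic MIC with adjuvant.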

Pseudomonas aeruginosa [5] = assay: Potentiation of ceftolozane-induced antibiotic activity against Pseudomonas aeruginosa PAO1 assessed as MIC fold reduction at 8 ug/ml after 18 hrs by microbroth dilution method; type: functional; conditions: dose 8 µg/ml
In short: (§2)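 Adjuvant held at a fixed 8 μg/mL while the antibiotic was 2-fold serially diluted in Mueller-Hinton broth (MHB), per CLSI microbroth dilution. Overnight cultures were adjusted in saline to 0.5 McFarland, then diluted 1:50 in MHB to about 5 × 10^5 CFU/mL final, and incubated 18 h at 37 °C. MIC was the lowest concentration with no visible turbidity, confirmed at 590 nm. Fold potentiation = MIC alone / MIC with adjuvant.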

Acinetobacter baumannii [6] = assay: Potentiation of ceftolozane-induced antibiotic activity against Acinetobacter baumannii ATCC 17978 assessed as MIC fold reduction at 8 ug/ml after 18 hrs by microbroth dilution method; type: functional; conditions: dose 8 µg/ml; in short: as §2
Pseudomonas aeruginosa [7] = assay: Potentiation of aztreonam-induced antibiotic activity against Pseudomonas aeruginosa PAO1 assessed as MIC fold reduction at 8 ug/ml after 18 hrs by microbroth dilution method; type: functional; conditions: dose 8 µg/ml; in short: as §1
Acinetobacter baumannii [8] = assay: Potentiation of rifampicin-induced antibiotic activity against Acinetobacter baumannii ATCC 17978 assessed as MIC fold reduction at 8 ug/ml after 18 hrs by microbroth dilution method; type: functional; conditions: dose 8 µg/ml
Acinetobacter baumannii [9] = assay: Potentiation of trimethoprim-induced antibiotic activity against Acinetobacter baumannii ATCC 17978 assessed as MIC fold reduction at 8 ug/ml after 18 hrs by microbroth dilution method; type: functional; conditions: dose 8 µg/ml
Pseudomonas aeruginosa [10] = assay: Potentiation of cotrimoxazole-induced antibiotic activity against Pseudomonas aeruginosa PAO1 assessed as MIC fold reduction at 8 ug/ml after 18 hrs by microbroth dilution method; type: functional; conditions: dose 8 µg/ml; in short: as §2
Enterococcus faecium = assay: Antibacterial activity against Enterococcus faecium ATCC 27270 assessed as reduction in bacterial growth after 18 hrs by microbroth dilution method; type: functional
In short: (§3)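 CLSI microbroth dilution in MHB. Overnight cultures were adjusted to 0.5 McFarland in saline, diluted 1:50, and inoculated at about 5 × 10^5 CFU/mL. Agents were 2-fold serially diluted and incubated 18 h at 37 °C. MIC is the lowest concentration without visible turbidity, confirmed by absorbance at 590 nm. Medium with and without cells served as controls.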

Pseudomonas aeruginosa [11] = assay: Potentiation of cefotaxime-induced antibiotic activity against MDR clinical isolate Pseudomonas aeruginosa PA264 assessed as MIC fold reduction at 8 ug/ml after 18 hrs by microbroth dilution method; type: functional, organism-based; conditions: dose 8.0 µg/ml; in short: as §2
Pseudomonas aeruginosa [12] = assay: Potentiation of ceftazidime-induced antibiotic activity against MDR clinical isolate Pseudomonas aeruginosa PA259 assessed as MIC fold reduction at 8 ug/ml after 18 hrs by microbroth dilution method; type: functional, organism-based; conditions: dose 8.0 µg/ml; in short: as §2
Pseudomonas aeruginosa [13] = assay: Potentiation of cefiderocol-induced antibiotic activity against MDR clinical isolate Pseudomonas aeruginosa PA260 assessed as MIC fold reduction at 8 ug/ml after 18 hrs by microbroth dilution method; type: functional, organism-based; conditions: dose 8.0 µg/ml; in short: as §1
Pseudomonas aeruginosa [14] = assay: Antibacterial activity against colistin-resistant clinical isolate Pseudomonas aeruginosa PA101243 assessed as reduction in bacterial growth after 18 hrs in presence of cefiderocol by microbroth dilution method; type: functional
In short: (§4)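 Checkerboard in MHB (iron-replete, not iron-depleted CAMHB). Cefiderocol was 2-fold serially diluted along one axis and the adjuvant along the other. Inoculum was 0.5 McFarland diluted 1:50, about 5 × 10^5 CFU/mL final. Incubation was 18 h at 37 °C, with turbidity read visually and confirmed at 590 nm. FIC was the MIC in combination over the MIC alone for each agent, and the FIC index was their sum. Cut-offs were ≤0.5 synergy, >0.5–4 additive, >4 antagonism.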

Pseudomonas aeruginosa [15] = assay: Antibacterial activity against MDR clinical isolate Pseudomonas aeruginosa PA86052 assessed as potentiation of cefiderocol antibacterial activity by measuring FIC index after 18 hrs by microbroth dilution method; type: functional; in short: as §4
Pseudomonas aeruginosa [16] = assay: Antibacterial activity against MDR clinical isolate Pseudomonas aeruginosa PA109084 assessed as potentiation of cefiderocol antibacterial activity by measuring FIC index after 18 hrs by microbroth dilution method; type: functional
In short: (§5)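 Checkerboard in MHB. Cefiderocol was 2-fold serially diluted along one axis and the adjuvant along the other. Inoculum was prepared from 0.5 McFarland saline suspensions diluted 1:50 in MHB, giving about 5 × 10^5 CFU/mL final. Plates ran 18 h at 37 °C, with turbidity confirmed at 590 nm. FIC = combination MIC ÷ MIC alone for each agent, and FIC index = sum of both. Interpretation: ≤0.5 synergy, >0.5–4 additive, >4 antagonism.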

Escherichia coli [17] = assay: Antibacterial activity against Escherichia coli 94474 assessed as reduction in bacterial growth after 18 hrs by microbroth dilution method; type: functional; in short: as §3
Klebsiella pneumoniae [18] = assay: Antibacterial activity against Klebsiella pneumoniae KP113250 assessed as reduction in bacterial growth after 18 hrs by microbroth dilution method; type: functional; in short: as §3
Klebsiella pneumoniae [19] = assay: Antibacterial activity against Klebsiella pneumoniae KP113254 assessed as reduction in bacterial growth after 18 hrs in presence of cefiderocol by microbroth dilution method; type: functional; in short: as §5
Escherichia coli [20] = assay: Antibacterial activity against Escherichia coli 107115 assessed as potentiation of cefiderocol antibacterial activity by measuring FIC after 18 hrs by microbroth dilution method; type: functional
In short: (§6)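 Checkerboard in Mueller-Hinton broth: cefiderocol 2-fold diluted on one axis, adjuvant 2-fold on the other. Overnight cultures were adjusted to 0.5 McFarland in saline, diluted 1:50 in MHB, and inoculated at about 5 × 10^5 CFU/mL. Incubation was 18 h at 37 °C. Turbidity was read visually and confirmed at 590 nm. FIC index = FIC of antibiotic + FIC of adjuvant; ≤0.5 synergy, >4 antagonism.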

Enterobacter cloacae [21] = assay: Antibacterial activity against Enterobacter cloacae 118564 assessed as potentiation of cefiderocol antibacterial activity by measuring FIC after 18 hrs by microbroth dilution method; type: functional; in short: as §6
Enterobacter cloacae [22] = assay: Antibacterial activity against Enterobacter cloacae 121187 assessed as potentiation of cefiderocol antibacterial activity by measuring FIC after 18 hrs by microbroth dilution method; type: functional; in short: as §6
Pseudomonas aeruginosa [23] = assay: Potentiation of moxifloxacin-induced antibiotic activity against Pseudomonas aeruginosa PAO1 assessed as reduction in microbial growth at 8 ug/ml up to 24 hrs by microbroth dilution method; type: functional; conditions: dose 8 µg/ml
Pseudomonas aeruginosa [24] = assay: Potentiation of moxifloxacin-induced antibiotic activity against Pseudomonas aeruginosa PA263 assessed as MIC fold reduction in ID-CAMHB condition at 8 ug/ml after 18 hrs by microbroth dilution method; type: functional, organism-based; conditions: dose 8.0 µg/ml

NC[C@H]1O[C@H](O[C@H]2[C@H](OCCCCc3cn(-c4ccc(NC(=O)c5cc(Cl)ccc5O)cc4)nn3)[C@@H](O[C@H]3O[C@H](CO)[C@@H](O)[C@H](N)[C@H]3O)[C@H](N)C[C@@H]2N)[C@H](N)C[C@@H]1O
fold change (FC) (Acinetobacter baumannii [1]): 4
fold change (FC) (Acinetobacter baumannii [2]): 4
fold change (FC) (Acinetobacter baumannii [3]): 4
fold change (FC) (Escherichia coli [4]): 4
fold change (FC) (Pseudomonas aeruginosa [5]): 4
fold change (FC) (Acinetobacter baumannii [6]): 4
fold change (FC) (Pseudomonas aeruginosa [7]): 4
fold change (FC) (Acinetobacter baumannii [8]): 4
fold change (FC) (Acinetobacter baumannii [9]): 4
fold change (FC) (Pseudomonas aeruginosa [10]): 4
MIC (Enterococcus faecium): > 128 µg/mL
Activity (Pseudomonas aeruginosa [11]): Active
Activity (Pseudomonas aeruginosa [12]): Active
Activity (Pseudomonas aeruginosa [13]): Active
MIC (Pseudomonas aeruginosa [14]): 2 µg/mL
FIC (Pseudomonas aeruginosa [15]): 1
FIC (Pseudomonas aeruginosa [16]): 0.004
MIC (Escherichia coli [17]): > 128 µg/mL
MIC (Klebsiella pneumoniae [18]): > 128 µg/mL
MIC (Klebsiella pneumoniae [19]): 1 µg/mL
FIC (Escherichia coli [20]): 0.5
FIC (Enterobacter cloacae [21]): 1
FIC (Enterobacter cloacae [22]): 1
Activity (Pseudomonas aeruginosa [23]): >3 log10CFU/ml
Activity (Pseudomonas aeruginosa [24]): Active
